Converted amounts (≈) assume the structure as drawn. The source made the active and inactive calls. No cut-off for these calls is given here.
Key:
[1] = tested on: Rattus norvegicus; test: Antiinflammatory activity in Sprague-Dawley rat assessed as inhibition of carrageenan-induced paw edema at 50 to 70 mg/kg, sc administered 1 hr before carrageenan challenge measured after 1 hr relative to control; assay type: functional; settings: dose mg/kg 50-70; route subcutaneous
How it was run: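 One hour later, baseline right hind paw volume was taken, then 0.05 mL of 1% carrageenan in sterile pyrogen-free 0.9% NaCl was injected into the plantar aponeurosis. Paw volume was read by water plethysmometer at 1, 2, 3 and 4 h. % inhibition = (1 − Rt/Rc) × 100 against carrageenan-only controls (n=5).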

[2] = tested on: Rattus norvegicus; test: Antiinflammatory activity in Sprague-Dawley rat assessed as inhibition of carrageenan-induced paw edema at 50 to 70 mg/kg, sc administered 1 hr before carrageenan challenge measured after 3 hrs relative to control; settings: dose mg/kg 50-70; route subcutaneous
[3] = tested on: Rattus norvegicus; test: Antiinflammatory activity in Sprague-Dawley rat assessed as inhibition of carrageenan-induced paw edema at 50 to 70 mg/kg, sc administered 1 hr before carrageenan challenge measured after 2 hrs relative to control; settings: dose mg/kg 50-70; route subcutaneous
[4] = tested on: Rattus norvegicus; test: Antiinflammatory activity in Sprague-Dawley rat assessed as inhibition of carrageenan-induced paw edema at 50 to 70 mg/kg, sc administered 1 hr before carrageenan challenge measured after 4 hrs relative to control; settings: dose mg/kg 50-70; route subcutaneous
[5] = tested on: Candida albicans; test: Antimicrobial activity against Candida albicans ATCC 10231 at 20 ug/disk by disk diffusion method; assay type: functional, organism-based
How it was run: (§1)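 Disc diffusion sensitivity test as per Bauer et al. Bacteria were subcultured on Mueller-Hinton agar overnight at 37 °C; Candida on SDA at 35 °C for 24-48 h, each passaged at least twice. DMSO served as solvent control; amoxicillin and fluconazole were references. Read-out was the inhibition zone.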

[6] = tested on: Escherichia coli; test: Antimicrobial activity against Escherichia coli ATCC 25922 at 20 ug/disk by disk diffusion method; assay type: functional, organism-based; how it was run: as §1
[7] = tested on: Pseudomonas aeruginosa; test: Antimicrobial activity against Pseudomonas aeruginosa ATCC […] at 20 ug/disk by disk diffusion method; assay type: functional, organism-based; how it was run: as §1
[8] = tested on: Mycolicibacterium phlei; test: Antimicrobial activity against Mycobacterium phlei ATCC 10142 at 20 ug/disk by disk diffusion method; assay type: functional, organism-based; how it was run: as §1
[9] = tested on: Bacillus subtilis; test: Antimicrobial activity against Bacillus subtilis ATCC 6633 after 24 hrs by microdilution assay; assay type: functional; settings: ATCC 6633, 24 h
How it was run: (§2)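 MIC by micro-dilution per NCCLS 1997. Bacteria were subcultured overnight on Mueller-Hinton agar at 37 °C and passaged at least twice. Compounds were serially two-fold diluted in DMSO (1024 down to 16 stock levels) and mixed with sterile nutrient agar, then inoculum was added to the wells. MIC is the lowest concentration giving complete inhibition of macroscopic growth. Controls were DMSO, organism alone and medium alone.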

[10] = tested on: Bacillus subtilis; test: Antimicrobial activity against Bacillus subtilis ATCC 6633 at 20 ug/disk by disk diffusion method; assay type: functional; settings: read-out: DIZ; how it was run: as §1
[11] = tested on: Staphylococcus aureus; test: Antimicrobial activity against Staphylococcus aureus ATCC 29213 at 20 ug/disk by disk diffusion method; assay type: functional, organism-based; how it was run: as §1
[12] = tested on: Escherichia coli; test: Antimicrobial activity against Escherichia coli ATCC 25922 at 25 ug/disk by disk diffusion method; assay type: functional; settings: read-out: DIZ; how it was run: as §1
[13] = tested on: Mycolicibacterium phlei; test: Antimicrobial activity against Mycobacterium phlei ATCC 10142 at 25 ug/disk by disk diffusion method; assay type: functional, organism-based; how it was run: as §1
[14] = tested on: Candida albicans; test: Antimicrobial activity against Candida albicans ATCC 10231 at 25 ug/disk by disk diffusion method; assay type: functional, organism-based; how it was run: as §1
[15] = tested on: Pseudomonas aeruginosa; test: Antimicrobial activity against Pseudomonas aeruginosa ATCC […] at 25 ug/disk by disk diffusion method; assay type: functional; settings: read-out: DIZ; how it was run: as §1
[16] = tested on: Staphylococcus aureus; test: Antimicrobial activity against Staphylococcus aureus ATCC 29213 after 24 hrs by microdilution assay; assay type: functional; settings: ATCC 29213, 24 h
How it was run: (§3)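 MIC by microdilution following NCCLS 1997 guidelines. Compounds were serially two-fold diluted in DMSO from 1024 down to […], mixed with sterile nutrient agar, and inoculum was added to each well. MIC was read as the lowest concentration giving complete absence of macroscopic growth. Controls were DMSO, organism alone and medium alone. Bacteria were precultured on MHA at 37 °C overnight; Candida on SDA at 35 °C.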

[17] = tested on: Pseudomonas aeruginosa; test: Antimicrobial activity against Pseudomonas aeruginosa ATCC […] after 24 hrs by microdilution assay; assay type: functional; how it was run: as §2
[18] = tested on: Staphylococcus aureus; test: Antimicrobial activity against Staphylococcus aureus ATCC 29213 at 25 ug/disk by disk diffusion method; assay type: functional; settings: read-out: DIZ; how it was run: as §1
[19] = tested on: Escherichia coli; test: Antimicrobial activity against Escherichia coli ATCC 25922 after 24 hrs by microdilution assay; assay type: functional; settings: ATCC 25922, 24 h
How it was run: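 MIC by microdilution following NCCLS 1997 guidelines. Bacteria were subcultured on Mueller-Hinton agar overnight at 37 °C and passaged at least twice. Compounds were serially two-fold diluted in DMSO (1024 down to 16), mixed with nutrient agar, and inoculated. MIC was the lowest concentration with no macroscopic growth. DMSO, organism-only and medium-only controls were included, with amoxicillin as reference.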

[20] = tested on: Bacillus subtilis; test: Antimicrobial activity against Bacillus subtilis ATCC 6633 at 25 ug/disk by disk diffusion method; assay type: functional; settings: read-out: DIZ; how it was run: as §1
[21] = tested on: Staphylococcus aureus; test: Antimicrobial activity against Staphylococcus aureus ATCC 29213 at 4 ug/disk by disk diffusion method; assay type: functional, organism-based
[22] = tested on: Pseudomonas aeruginosa; test: Antimicrobial activity against Pseudomonas aeruginosa ATCC […] at 4 ug/disk by disk diffusion method; assay type: functional, organism-based
[23] = tested on: Candida albicans; test: Antimicrobial activity against Candida albicans ATCC 10231 after 48 hrs by microdilution assay; assay type: functional; settings: ATCC 10231, 48 h; how it was run: as §3
[24] = tested on: Escherichia coli; test: Antimicrobial activity against Escherichia coli ATCC 25922 at 4 ug/disk by disk diffusion method; assay type: functional, organism-based
[25] = tested on: Candida albicans; test: Antimicrobial activity against Candida albicans ATCC 10231 at 4 ug/disk by disk diffusion method; assay type: functional; settings: read-out: DIZ
[26] = tested on: Bacillus subtilis; test: Antimicrobial activity against Bacillus subtilis ATCC 6633 at 4 ug/disk by disk diffusion method; assay type: functional, organism-based
[27] = tested on: Mycolicibacterium phlei; test: Antimicrobial activity against Mycobacterium phlei ATCC 10142 at 4 ug/disk by disk diffusion method; assay type: functional, organism-based

SMILES | inhibition (INH) [1] | inhibition (INH) [2] | inhibition (INH) [3] | inhibition (INH) [4] | further results
O=c1/c(=C/c2ccccc2)sc2nc3c(c(-c4ccccc4)cn3-c3ccc(Cl)c(Cl)c3)c(=S)n12 | 0% | – | – | – | –
N#Cc1c(-c2ccccc2)c(-c2ccccc2)n(Cc2ccccc2)c1N | 3.04% | 12.59% | 4.23% | 23.8% | –
Cc1c(-n2c(N)c(C#N)c(-c3ccccc3)c2-c2ccccc2)n(C)n(-c2ccccc2)c1=O | 9.5% | 62.62% | 36.53% | 64.68% | diameter of the inhibition zone (DIZ) [5]: inactive; diameter of the inhibition zone (DIZ) [6]: inactive; diameter of the inhibition zone (DIZ) [7]: inactive; diameter of the inhibition zone (DIZ) [8]: inactive; MIC [9]: 512 µg/mL (≈ 1150 µM); zone of inhibition at 20 µg/disc [10]: 10 mm; diameter of the inhibition zone (DIZ) [11]: inactive
Cc1c(-n2c(-c3ccccc3)c(-c3ccccc3)c3c(=S)n4c(=O)/c(=C/c5ccccc5)sc4nc32)n(C)n(-c2ccccc2)c1=O | 1.74% | – | – | – | –
S=c1[nH]c(=S)c2c(-c3ccccc3)c(-c3ccccc3)n(Cc3ccccc3)c2[nH]1 | 2.608% | 13.23% | 5.38% | 27.61% | MIC [9]: 512 µg/mL (≈ 1200 µM)
CC1(C)S[C@@H]2[C@H](NC(=O)[C@H](N)c3ccc(O)cc3)C(=O)N2[C@H]1C(=O)O [AMOXICILLIN] | – | – | – | – | zone of inhibition at 25 µg/disc [12]: 13 mm; diameter of the inhibition zone (DIZ) [13]: inactive; diameter of the inhibition zone (DIZ) [14]: inactive; zone of inhibition at 25 µg/disc [15]: 12 mm; MIC [16]: 16 µg/mL (≈ 43.8 µM); MIC [17]: 64 µg/mL (≈ 175 µM); zone of inhibition at 25 µg/disc [18]: 13 mm; MIC [9]: 64 µg/mL (≈ 175 µM); MIC [19]: 256 µg/mL (≈ 701 µM); zone of inhibition at 25 µg/disc [20]: 12 mm
O=c1/c(=C/c2ccccc2)sc2nc3c(c(-c4ccccc4)c(-c4ccccc4)n3Cc3ccccc3)c(=S)n12 | 3.498% | – | – | – | –
NNc1nc(N)c2c(-c3ccccc3)cn(-c3ccc(Cl)c(Cl)c3)c2n1 | 14.78% | 95.58% | 30% | 67.43% | –
Nc1nc(=S)[nH]c2c1c(-c1ccccc1)c(-c1ccccc1)n2Cc1ccccc1 | 1.73% | 13.97% | 3.84% | 24.76% | MIC [16]: 256 µg/mL (≈ 627 µM); MIC [9]: 512 µg/mL (≈ 1250 µM)
OC(Cn1cncn1)(Cn1cncn1)c1ccc(F)cc1F [FLUCONAZOLE] | – | – | – | – | diameter of the inhibition zone (DIZ) [21]: inactive; diameter of the inhibition zone (DIZ) [22]: inactive; MIC [23]: 512 µg/mL (≈ 1670 µM); diameter of the inhibition zone (DIZ) [24]: inactive; zone of inhibition at 4 µg/disc [25]: 20 mm; diameter of the inhibition zone (DIZ) [26]: inactive; diameter of the inhibition zone (DIZ) [27]: inactive
Cc1c(-n2c(-c3ccccc3)c(-c3ccccc3)c3c(=N)n(-c4ccccc4)c(=S)[nH]c32)n(C)n(-c2ccccc2)c1=O | 1.98% | – | – | – | –
Nc1nc(=S)[nH]c2c1c(-c1ccccc1)cn2-c1ccc(Cl)c(Cl)c1 | 6.08% | 95.95% | 95.38% | 76.82% | –
Cc1c(-n2c(-c3ccccc3)c(-c3ccccc3)c3c(=S)[nH]c(=S)[nH]c32)n(C)n(-c2ccccc2)c1=O | 0% | 14.1% | 3.94% | 28.8% | –
N#Cc1c(-c2ccccc2)cn(-c2ccc(Cl)c(Cl)c2)c1N | 2.17% | 13.88% | 12.3% | 19.04% | –
S=c1[nH]c(=S)c2c(-c3ccccc3)cn(-c3ccc(Cl)c(Cl)c3)c2[nH]1 | 1.73% | 12.53% | 4.48% | 26% | –
N=c1c2c(-c3ccccc3)cn(-c3ccc(Cl)c(Cl)c3)c2[nH]c(=S)n1-c1ccccc1 | 42% | 76.83% | 48.07% | 68.57% | –
Cc1c(-n2c(-c3ccccc3)c(-c3ccccc3)c3c(N)nc(=S)[nH]c32)n(C)n(-c2ccccc2)c1=O | 0% | 73.34% | 0% | 64.28% | –
NNc1nc(N)c2c(-c3ccccc3)c(-c3ccccc3)n(Cc3ccccc3)c2n1 | 10.43% | 73.9% | 61.15% | 79.04% | –
CC(C)Cc1ccc(C(C)C(=O)O)cc1 (stereo not drawn) [IBUPROFEN] | 6.08% | 60.66% | 45% | 69.52% | –

From ChEMBL document CHEMBL1177864, “Synthesis and biological evaluation of some thio containing pyrrolo [2,3-d]pyrimidine derivatives for their anti-inflammatory and anti-microbial activities” (2010)
